pIC50, pKi: −log10 of the molar value. Calls of active or inactive are those of the source. No cut-off for these calls is given here.
What was measured:
MRC5 [1] = experiment: Cytotoxicity against MRC5 cells infected with human coronavirus 229E; assay type: functional, cell-based
Replicase polyprotein 1a = Replicase polyprotein 1a (Severe acute respiratory syndrome-related coronavirus, UniProt P0C6U8); experiment: Inhibition of SARS coronavirus 3CL protease
Procedure, shortened: (§1)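 SARS 3CLpro (75 nM) or 229E 3CLpro (75 nM), recombinant, expressed as GST fusion in E. coli BL21(DE3)pLysS and released with factor Xa. Enzyme preincubated with compound 20 min at 25 °C. Reaction in Tris-HCl pH 7.5, NaCl, EDTA, DTT and BSA, 30 min at 25 °C, stopped with TFA. Conversion measured by reverse-phase HPLC peak areas. Ki by Cheng–Prusoff.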

Human coronavirus 229E = experiment: Inhibition of human coronavirus 229E 3CL protease; assay type: functional; procedure, shortened: as §1
SARS-CoV [2] = experiment: Antiviral activity against SARS coronavirus in VeroE6 cells assessed as reduction in viral load at 5 uM; assay type: functional, Severe acute respiratory syndrome-related coronavirus
[3] = Stability in human plasma after 120 mins; assay type: ADME, cell-free; conditions: read-out: Stability
Procedure, shortened: (§2)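 Human, mouse or rat plasma was prewarmed 5 min at 37 °C. Compound was added from a 100 µM stock in 1% DMSO to give 90% plasma. Samples were shaken at 37 °C for 0, 30 or 120 min, then quenched in acetonitrile with internal standard and centrifuged. Supernatant was diluted and analysed by LC/MS. Result is % of initial remaining.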

[4] = Stability in mouse plasma after 120 mins; assay type: ADME; conditions: read-out: Stability; procedure, shortened: as §2
Mus musculus = organism: Mus musculus; experiment: Stability in mouse plasma; assay type: ADME; procedure, shortened: as §2
[5] = Stability in mouse plasma after 30 mins; assay type: ADME; conditions: read-out: Stability; procedure, shortened: as §2
Vero = experiment: Cytotoxicity against VeroE6 cells infected with SARS coronavirus; assay type: functional, cell-based; conditions: Chlorocebus sabaeus
[6] = Stability in human plasma after 30 mins; assay type: ADME, cell-free; conditions: read-out: Stability; procedure, shortened: as §2
SARS-CoV [7] = experiment: Antiviral activity against SARS coronavirus in VeroE6 cells assessed as reduction in viral load at 1.25 uM; assay type: functional, Severe acute respiratory syndrome-related coronavirus
MRC5 [8] = experiment: Antiviral activity against human coronavirus 229E in MRC5 cells assessed as reduction in viral load at 1.25 uM; assay type: functional
Procedure, shortened: (§3)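 HCoV 229E (ATCC VR-740) stocks were grown in MRC-5 cells. MRC-5 cells were preabsorbed with 40 pfu/well virus for 1 h, then unabsorbed virus was removed and serially diluted compound added. Supernatants were harvested and TCID50 titred on fresh MRC-5 cells. Titre is given as log TCID50/mL.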

MRC5 [9] = experiment: Antiviral activity against human coronavirus 229E in MRC5 cells assessed as reduction in viral load at 2.5 uM; assay type: functional; procedure, shortened: as §3
Plasma [10] = experiment: Stability in human plasma; assay type: ADME, cell-free; procedure, shortened: as §2
SARS-CoV [11] = experiment: Antiviral activity against SARS coronavirus in VeroE6 cells assessed as reduction in viral load at 0.625 uM; assay type: functional, Severe acute respiratory syndrome-related coronavirus
MRC5 [12] = experiment: Antiviral activity against human coronavirus 229E in MRC5 cells assessed as reduction in viral load at 5 uM; assay type: functional; procedure, shortened: as §3
MRC5 [13] = experiment: Antiviral activity against human coronavirus 229E in MRC5 cells assessed as reduction in viral load; assay type: functional; procedure, shortened: as §3
MRC5 [14] = experiment: Protection of MRC5 cells infected with human coronavirus 229E at 1 uM; assay type: functional, cell-based
Procedure, shortened: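 MRC-5 cells at 90% confluence were infected for 1 h with 10-fold serial dilutions of HCoV 229E stock. Unabsorbed virus was removed and cells overlaid with 0.3% agarose. Compound was present in the medium for 4 days. Cells were then fixed with 10% formalin and stained with 0.5% crystal violet to see plaques.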

Plasma [15] = experiment: Stability in rat plasma; assay type: ADME, cell-free; procedure, shortened: as §2
[16] = Stability in rat plasma after 30 mins; assay type: ADME, cell-free; conditions: read-out: Stability; procedure, shortened: as §2
MRC5 [17] = experiment: Antiviral activity against human coronavirus 229E in MRC5 cells assessed as reduction in viral load at 0.625 uM; assay type: functional; procedure, shortened: as §3
SARS-CoV [18] = experiment: Antiviral activity against SARS coronavirus in VeroE6 cells assessed as reduction in viral load at 10 uM; assay type: functional, Severe acute respiratory syndrome-related coronavirus
SARS-CoV [19] = experiment: Antiviral activity against SARS coronavirus in VeroE6 cells assessed as reduction in viral load; assay type: functional, Severe acute respiratory syndrome-related coronavirus
SARS-CoV [20] = experiment: Antiviral activity against SARS coronavirus in VeroE6 cells assessed as reduction in viral load at 2.5 uM; assay type: functional, Severe acute respiratory syndrome-related coronavirus
[21] = Stability in rat plasma after 120 mins; assay type: ADME, cell-free; conditions: read-out: Stability; procedure, shortened: as §2

CCOC(=O)/C=C/[C@H](C[C@@H]1CCNC1=O)NC(=O)[C@H](CC(C)C)NC(=O)[C@@H](NC(=O)OCc1ccccc1)C(C)OC(C)(C)C (some centres undefined)
pIC50 (MRC5 [1]): 6.06
pKi (Replicase polyprotein 1a): 7.24

CCOC(=O)/C=C/[C@H](C[C@@H]1CCNC1=O)NC(=O)[C@H](Cc1ccc(F)cc1)NC(=O)[C@@H](NC(=O)c1cc(C)on1)C(C)C
pKi (Human coronavirus 229E): < 5.00
pIC50 (MRC5 [1]): < 4.70
pKi (Replicase polyprotein 1a): < 5.00

CC(OC(C)(C)C)[C@H](NC(=O)OCc1ccccc1)C(=O)N[C@@H](CC1CCCCC1)C(=O)N[C@H](C=O)C[C@@H]1CCNC1=O (some centres undefined)
log10 TCID50 (SARS-CoV [2]): 2
remaining at 2 h [3]: 83%
remaining at 2 h [4]: 71%
Stability (Mus musculus): 100%
pKi (Human coronavirus 229E): 7.17
pIC50 (MRC5 [1]): 6.85
remaining at 0.5 h [5]: 84%
pIC50 (Vero): 6.22
remaining at 0.5 h [6]: 81%
log10 TCID50 (SARS-CoV [7]): 6
log10 TCID50 (MRC5 [8]): 1.3
log10 TCID50 (MRC5 [9]): 1.3
Stability (Plasma [10]): 100%
log10 TCID50 (SARS-CoV [11]): 6.4
log10 TCID50 (MRC5 [12]): 1.3
log10 TCID50 (MRC5 [13]): 6.51
pKi (Replicase polyprotein 1a): 7.28
Activity (MRC5 [14]): Active
Stability (Plasma [15]): 100%
remaining at 0.5 h [16]: 70%
log10 TCID50 (MRC5 [17]): 3
log10 TCID50 (SARS-CoV [18]): 2
log10 TCID50 (SARS-CoV [19]): 6.7
log10 TCID50 (SARS-CoV [20]): 5
remaining at 2 h [21]: 73%

CCOC(=O)/C=C/[C@H](C[C@@H]1CCNC1=O)NC(=O)[C@H](CC(C)C)NC(=O)[C@@H](NC(=O)OCc1ccccc1)C(C)C
pIC50 (MRC5 [1]): 5.04
pKi (Replicase polyprotein 1a): 6.18

CCOC(=O)/C=C/[C@H](C[C@@H]1CCNC1=O)NC(=O)[C@H](Cc1ccccc1)NC(=O)[C@@H](NC(=O)OCc1ccccc1)C(C)C
pIC50 (MRC5 [1]): 4.88
pKi (Replicase polyprotein 1a): 5.65

Reference: ChEMBL document CHEMBL1145328, “Synthesis, crystal structure, structure-activity relationships, and antiviral activity of a potent SARS coronavirus 3CL protease inhibitor” (J Med Chem, 2006)
